Reference: paper PMC7993274 (Clinical and Translational Science, 2020)

Test: Treatment-emergent adverse events, SAD period
Format: in vivo, human
Procedure, shortened: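 Double-blind, placebo-controlled study in healthy men and nonchildbearing women aged 18–55 y. The SAD period gave one fasted oral dose; the MAD period gave fed dosing q.d. for 10 days, plus a separate b.i.d. cohort. TEAEs, serious AEs and discontinuation AEs were monitored ≥28 days after the last dose. Vital signs, physical exam, 12-lead ECG, hematology, clinical chemistry and urinalysis were also recorded. Data summarized descriptively.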

SMILES: Cn1cc(-c2cn3nccc3c(-c3cnn([C@]4(CC#N)C[C@@H](C#N)C4)c3)n2)cn1 [PF‐06826647]
- AEs (SAD 3 mg (n = 6)): 0 n
- AEs leading to study drug dose reduction or interruption (SAD 3 mg (n = 6)): 0 n
- Participants with AEs (SAD 3 mg (n = 6)): 0 n (%)
- Participants with TEAEs: Alanine aminotransferase increased (SAD 3 mg (n = 6)): 0 n (%)
- Participants with TEAEs: Aspartate aminotransferase increased (SAD 3 mg (n = 6)): 0 n (%)
- Participants with TEAEs: Edema (SAD 3 mg (n = 6)): 0 n (%)
- Participants with TEAEs: Face edema (SAD 3 mg (n = 6)): 0 n (%)
- Participants with TEAEs: Gastrointestinal disorders (SOC) (SAD 3 mg (n = 6)): 0 n (%)
- Participants with TEAEs: General disorders and administration site conditions (SOC) (SAD 3 mg (n = 6)): 0 n (%)
- Participants with TEAEs: Headache (SAD 3 mg (n = 6)): 0 n (%)
- Participants with TEAEs: Injury, poisoning, and procedural complications (SOC) (SAD 3 mg (n = 6)): 0 n (%)
- Participants with TEAEs: Investigations (SOC) (SAD 3 mg (n = 6)): 0 n (%)
- Participants with TEAEs: Nausea (SAD 3 mg (n = 6)): 0 n (%)
- Participants with TEAEs: Nervous system disorders (SOC) (SAD 3 mg (n = 6)): 0 n (%)
- Participants with TEAEs: Periorbital hematoma (SAD 3 mg (n = 6)): 0 n (%)
- Participants with TEAEs: Periorbital hemorrhage (SAD 3 mg (n = 6)): 0 n (%)
- Participants with TEAEs: Peripheral swelling (SAD 3 mg (n = 6)): 0 n (%)
- Participants with TEAEs: Pruritus (SAD 3 mg (n = 6)): 0 n (%)
- Participants with TEAEs: Rash (SAD 3 mg (n = 6)): 0 n (%)
- Participants with TEAEs: Skin and subcutaneous tissue disorders (SOC) (SAD 3 mg (n = 6)): 0 n (%)
- Participants with TEAEs: Urticaria (SAD 3 mg (n = 6)): 0 n (%)
- SAEs (SAD 3 mg (n = 6)): 0 n
- Severe AEs (SAD 3 mg (n = 6)): 0 n
- AEs (SAD 10 mg (n = 6)): 0 n
- AEs leading to study drug dose reduction or interruption (SAD 10 mg (n = 6)): 0 n
- Participants with AEs (SAD 10 mg (n = 6)): 0 n (%)
- Participants with TEAEs: Alanine aminotransferase increased (SAD 10 mg (n = 6)): 0 n (%)
- Participants with TEAEs: Aspartate aminotransferase increased (SAD 10 mg (n = 6)): 0 n (%)
- Participants with TEAEs: Edema (SAD 10 mg (n = 6)): 0 n (%)
- Participants with TEAEs: Face edema (SAD 10 mg (n = 6)): 0 n (%)
- Participants with TEAEs: Gastrointestinal disorders (SOC) (SAD 10 mg (n = 6)): 0 n (%)
- Participants with TEAEs: General disorders and administration site conditions (SOC) (SAD 10 mg (n = 6)): 0 n (%)
- Participants with TEAEs: Headache (SAD 10 mg (n = 6)): 0 n (%)
- Participants with TEAEs: Injury, poisoning, and procedural complications (SOC) (SAD 10 mg (n = 6)): 0 n (%)
- Participants with TEAEs: Investigations (SOC) (SAD 10 mg (n = 6)): 0 n (%)
- Participants with TEAEs: Nausea (SAD 10 mg (n = 6)): 0 n (%)
- Participants with TEAEs: Nervous system disorders (SOC) (SAD 10 mg (n = 6)): 0 n (%)
- Participants with TEAEs: Periorbital hematoma (SAD 10 mg (n = 6)): 0 n (%)
- Participants with TEAEs: Periorbital hemorrhage (SAD 10 mg (n = 6)): 0 n (%)
- Participants with TEAEs: Peripheral swelling (SAD 10 mg (n = 6)): 0 n (%)
- Participants with TEAEs: Pruritus (SAD 10 mg (n = 6)): 0 n (%)
- Participants with TEAEs: Rash (SAD 10 mg (n = 6)): 0 n (%)
- Participants with TEAEs: Skin and subcutaneous tissue disorders (SOC) (SAD 10 mg (n = 6)): 0 n (%)
- Participants with TEAEs: Urticaria (SAD 10 mg (n = 6)): 0 n (%)
- SAEs (SAD 10 mg (n = 6)): 0 n
- Severe AEs (SAD 10 mg (n = 6)): 0 n
- AEs (SAD 30 mg (n = 8)): 0 n
- AEs leading to study drug dose reduction or interruption (SAD 30 mg (n = 8)): 0 n
- Participants with AEs (SAD 30 mg (n = 8)): 0 n (%)
- Participants with TEAEs: Alanine aminotransferase increased (SAD 30 mg (n = 8)): 0 n (%)
- Participants with TEAEs: Aspartate aminotransferase increased (SAD 30 mg (n = 8)): 0 n (%)
- Participants with TEAEs: Edema (SAD 30 mg (n = 8)): 0 n (%)
- Participants with TEAEs: Face edema (SAD 30 mg (n = 8)): 0 n (%)
- Participants with TEAEs: Gastrointestinal disorders (SOC) (SAD 30 mg (n = 8)): 0 n (%)
- Participants with TEAEs: General disorders and administration site conditions (SOC) (SAD 30 mg (n = 8)): 0 n (%)
- Participants with TEAEs: Headache (SAD 30 mg (n = 8)): 0 n (%)
- Participants with TEAEs: Injury, poisoning, and procedural complications (SOC) (SAD 30 mg (n = 8)): 0 n (%)
- Participants with TEAEs: Investigations (SOC) (SAD 30 mg (n = 8)): 0 n (%)
- Participants with TEAEs: Nausea (SAD 30 mg (n = 8)): 0 n (%)
- Participants with TEAEs: Nervous system disorders (SOC) (SAD 30 mg (n = 8)): 0 n (%)
- Participants with TEAEs: Periorbital hematoma (SAD 30 mg (n = 8)): 0 n (%)
- Participants with TEAEs: Periorbital hemorrhage (SAD 30 mg (n = 8)): 0 n (%)
- Participants with TEAEs: Peripheral swelling (SAD 30 mg (n = 8)): 0 n (%)
- Participants with TEAEs: Pruritus (SAD 30 mg (n = 8)): 0 n (%)
- Participants with TEAEs: Rash (SAD 30 mg (n = 8)): 0 n (%)
- Participants with TEAEs: Skin and subcutaneous tissue disorders (SOC) (SAD 30 mg (n = 8)): 0 n (%)
- Participants with TEAEs: Urticaria (SAD 30 mg (n = 8)): 0 n (%)
- SAEs (SAD 30 mg (n = 8)): 0 n
- Severe AEs (SAD 30 mg (n = 8)): 0 n
- AEs (SAD 100 mg (n = 7)): 9 n
- AEs leading to study drug dose reduction or interruption (SAD 100 mg (n = 7)): 0 n
- Participants with AEs (SAD 100 mg (n = 7)): 1 (14.3) n (%)
- Participants with TEAEs: Alanine aminotransferase increased (SAD 100 mg (n = 7)): 0 n (%)
- Participants with TEAEs: Aspartate aminotransferase increased (SAD 100 mg (n = 7)): 0 n (%)
- Participants with TEAEs: Edema (SAD 100 mg (n = 7)): 1 (14.3) n (%)
- Participants with TEAEs: Face edema (SAD 100 mg (n = 7)): 1 (14.3) n (%)
- Participants with TEAEs: Gastrointestinal disorders (SOC) (SAD 100 mg (n = 7)): 1 (14.3) n (%)
- Participants with TEAEs: General disorders and administration site conditions (SOC) (SAD 100 mg (n = 7)): 1 (14.3) n (%)
- Participants with TEAEs: Headache (SAD 100 mg (n = 7)): 1 (14.3) n (%)
- Participants with TEAEs: Injury, poisoning, and procedural complications (SOC) (SAD 100 mg (n = 7)): 1 (14.3) n (%)
- Participants with TEAEs: Investigations (SOC) (SAD 100 mg (n = 7)): 0 n (%)
- Participants with TEAEs: Nausea (SAD 100 mg (n = 7)): 1 (14.3) n (%)
- Participants with TEAEs: Nervous system disorders (SOC) (SAD 100 mg (n = 7)): 1 (14.3) n (%)
- Participants with TEAEs: Periorbital hematoma (SAD 100 mg (n = 7)): 1 (14.3) n (%)
- Participants with TEAEs: Periorbital hemorrhage (SAD 100 mg (n = 7)): 1 (14.3) n (%)
- Participants with TEAEs: Peripheral swelling (SAD 100 mg (n = 7)): 0 n (%)
- Participants with TEAEs: Pruritus (SAD 100 mg (n = 7)): 1 (14.3) n (%)
- Participants with TEAEs: Rash (SAD 100 mg (n = 7)): 1 (14.3) n (%)
- Participants with TEAEs: Skin and subcutaneous tissue disorders (SOC) (SAD 100 mg (n = 7)): 1 (14.3) n (%)
- Participants with TEAEs: Urticaria (SAD 100 mg (n = 7)): 1 (14.3) n (%)
- SAEs (SAD 100 mg (n = 7)): 0 n
- Severe AEs (SAD 100 mg (n = 7)): 0 n
- AEs (SAD 400 mg (n = 8)): 0 n
- AEs leading to study drug dose reduction or interruption (SAD 400 mg (n = 8)): 0 n
- Participants with AEs (SAD 400 mg (n = 8)): 0 n (%)
- Participants with TEAEs: Alanine aminotransferase increased (SAD 400 mg (n = 8)): 0 n (%)
- Participants with TEAEs: Aspartate aminotransferase increased (SAD 400 mg (n = 8)): 0 n (%)
- Participants with TEAEs: Edema (SAD 400 mg (n = 8)): 0 n (%)
- Participants with TEAEs: Face edema (SAD 400 mg (n = 8)): 0 n (%)
- Participants with TEAEs: Gastrointestinal disorders (SOC) (SAD 400 mg (n = 8)): 0 n (%)
- Participants with TEAEs: General disorders and administration site conditions (SOC) (SAD 400 mg (n = 8)): 0 n (%)
- Participants with TEAEs: Headache (SAD 400 mg (n = 8)): 0 n (%)
- Participants with TEAEs: Injury, poisoning, and procedural complications (SOC) (SAD 400 mg (n = 8)): 0 n (%)
- Participants with TEAEs: Investigations (SOC) (SAD 400 mg (n = 8)): 0 n (%)
- Participants with TEAEs: Nausea (SAD 400 mg (n = 8)): 0 n (%)
- Participants with TEAEs: Nervous system disorders (SOC) (SAD 400 mg (n = 8)): 0 n (%)
- Participants with TEAEs: Periorbital hematoma (SAD 400 mg (n = 8)): 0 n (%)
- Participants with TEAEs: Periorbital hemorrhage (SAD 400 mg (n = 8)): 0 n (%)
- Participants with TEAEs: Peripheral swelling (SAD 400 mg (n = 8)): 0 n (%)
- Participants with TEAEs: Pruritus (SAD 400 mg (n = 8)): 0 n (%)
- Participants with TEAEs: Rash (SAD 400 mg (n = 8)): 0 n (%)
- Participants with TEAEs: Skin and subcutaneous tissue disorders (SOC) (SAD 400 mg (n = 8)): 0 n (%)
- Participants with TEAEs: Urticaria (SAD 400 mg (n = 8)): 0 n (%)
- SAEs (SAD 400 mg (n = 8)): 0 n
- Severe AEs (SAD 400 mg (n = 8)): 0 n
- AEs (SAD 1,600 mg (n = 6)): 3 n
- AEs leading to study drug dose reduction or interruption (SAD 1,600 mg (n = 6)): 0 n
- Participants with AEs (SAD 1,600 mg (n = 6)): 2 (33.3) n (%)
- Participants with TEAEs: Alanine aminotransferase increased (SAD 1,600 mg (n = 6)): 1 (16.7) n (%)
- Participants with TEAEs: Aspartate aminotransferase increased (SAD 1,600 mg (n = 6)): 1 (16.7) n (%)
- Participants with TEAEs: Edema (SAD 1,600 mg (n = 6)): 0 n (%)
- Participants with TEAEs: Face edema (SAD 1,600 mg (n = 6)): 0 n (%)
- Participants with TEAEs: Gastrointestinal disorders (SOC) (SAD 1,600 mg (n = 6)): 0 n (%)
- Participants with TEAEs: General disorders and administration site conditions (SOC) (SAD 1,600 mg (n = 6)): 1 (16.7) n (%)
- Participants with TEAEs: Headache (SAD 1,600 mg (n = 6)): 0 n (%)
- Participants with TEAEs: Injury, poisoning, and procedural complications (SOC) (SAD 1,600 mg (n = 6)): 0 n (%)
- Participants with TEAEs: Investigations (SOC) (SAD 1,600 mg (n = 6)): 1 (16.7) n (%)
- Participants with TEAEs: Nausea (SAD 1,600 mg (n = 6)): 0 n (%)
- Participants with TEAEs: Nervous system disorders (SOC) (SAD 1,600 mg (n = 6)): 0 n (%)
- Participants with TEAEs: Periorbital hematoma (SAD 1,600 mg (n = 6)): 0 n (%)
- Participants with TEAEs: Periorbital hemorrhage (SAD 1,600 mg (n = 6)): 0 n (%)
- Participants with TEAEs: Peripheral swelling (SAD 1,600 mg (n = 6)): 1 (16.7) n (%)
- Participants with TEAEs: Pruritus (SAD 1,600 mg (n = 6)): 0 n (%)
- Participants with TEAEs: Rash (SAD 1,600 mg (n = 6)): 0 n (%)
- Participants with TEAEs: Skin and subcutaneous tissue disorders (SOC) (SAD 1,600 mg (n = 6)): 0 n (%)
- Participants with TEAEs: Urticaria (SAD 1,600 mg (n = 6)): 0 n (%)
- SAEs (SAD 1,600 mg (n = 6)): 0 n
- Severe AEs (SAD 1,600 mg (n = 6)): 0 n
